Assay results gathered from unrelated publications.
Protocols differ between the studies behind these lines.
CTSB: Cathepsin B (CTSB, Homo sapiens, UniProt P07858)
Oprd1: Delta-type opioid receptor (Oprd1, Rattus norvegicus, UniProt P33533)

CC(C)C[C@H](NC(=O)[C@H]1O[C@@H]1C(=O)O)C(=O)NCCCCN=C(N)N has an inhibition of 97% (CTSB; enzyme activity, inhibitor; 50 nM).
For CC[C@@H](C)[C@@H]1CN([C@@H](CC2CCCCC2)CN2CCC[C@H]2CN2CCNC[C@@H]2CO)CCN1CCC12CC3CC(CC(C3)C1)C2, the remaining binding was 90% (Oprd1; ligand displacement, radioligand; 0.5 µM, 2 h, pH 7.5, cell membranes).
For Cc1nn(C)cc1-c1nc2c(N3CCN(Cc4ccc(Cl)cc4)CC3)c(Cl)cnc2[nH]1, the remaining binding was 94% (Myosin light chain kinase family member 4 (MYLK4, Homo sapiens, UniProt Q86YV6); binding, competition with immobilised ligand; 1 µM).
For CN(C(=O)[C@H](Cc1ccccc1)NC(=O)[C@@H](NC(=O)OCc1ccccc1)C(C)(C)C)N(C#N)CCC(N)=O, the kon was 7020 M⁻¹ s⁻¹ (CTSB; enzyme activity, inhibitor).
CN1CCN(c2ccc(Nc3nccc(-c4ccccc4)n3)cc2C(F)(F)F)CC1 has a remaining signal of 100% (Cyclin-dependent kinase 2 homolog (CRK2, Plasmodium falciparum, UniProt P61075); cell-free assay; 10 µM).
CCN(CC)CCCC[C@H](NC(=O)[C@H](CC(C)C)NC(=O)[C@H](C)NC(=O)[C@H](Cc1ccccc1)NC(=O)c1ccc(C(C)(C)C)cc1)C(=O)N[C@@H](CO)C(=O)OC has a ΔTm of 0.08 °C (Bromodomain-containing protein 7 (BRD7, Homo sapiens, UniProt Q9NPI1); thermal stability, DSF; 25 µM).
With C[C@@H](O)[C@@H]1CN([C@H](Cc2ccc3ccccc3c2)CN2CCC[C@H]2CN2CCNC[C@@H]2Cc2ccc3ccccc3c2)CCN1CCC12CC3CC(CC(C3)C1)C2 the remaining binding was 100% (Oprd1; ligand displacement, radioligand; 0.5 µM, 2 h, pH 7.5, cell membranes).
For C#Cc1n[nH]c2c(-c3cn([C@@H](C)c4ccccc4)c(=O)[nH]c3=O)cc(F)cc12, the inhibition was 2.7% (Mitogen-activated protein kinase kinase kinase kinase 1 (MAP4K1, Homo sapiens, UniProt Q92918); enzyme activity, inhibitor; 0.1 µM).
For CCCC[C@H]1CNCCN1C[C@@H]1CCCN1C[C@@H](Cc1ccc2ccccc2c1)N1CCN(CCC23CC4CC(CC(C4)C2)C3)[C@H]([C@@H](C)O)C1, the remaining binding was 87.3% (Oprd1; ligand displacement, radioligand; 0.5 µM, 2 h, pH 7.5, cell membranes).
Nc1ncc(-c2nc(N3CCOCC3)nc(N3CCOCC3)n2)c(C(F)F)n1 gave a remaining binding of 88% (Mitogen-activated protein kinase 6 (MAPK6, Homo sapiens, UniProt Q16659); binding, competition with immobilised ligand; 10 µM).
N=C(N)c1ccc2cc(OC(=O)c3ccc(N=C(N)N)cc3)ccc2c1 has an inhibition of 13% (Dipeptidyl peptidase 9 (DPP9, Homo sapiens, UniProt Q86TI2); enzyme activity, inhibitor; 10 µM).
With Oc1ccc(C[C@@H]2CN([C@H](Cc3ccc4ccccc4c3)CN3CCC[C@H]3CN3CCNC[C@@H]3Cc3ccc4ccccc4c3)CCN2CCC23CC4CC(CC(C4)C2)C3)cc1 the remaining binding was 94.4% (Oprd1; ligand displacement, radioligand; 0.5 µM, 2 h, pH 7.5, cell membranes).
C#Cc1n[nH]c2c(-c3cn(C(C)c4ccccn4)c(=O)[nH]c3=O)cc(F)cc12 (stereo not drawn) has an inhibition of 6.2% (Cyclin-dependent kinase 8, with cyclin C (CDK8, Homo sapiens, UniProt P49336); enzyme activity, inhibitor; 1 µM).
The remaining binding of C[C@@H](O)[C@@H]1CN([C@H](Cc2ccc3ccccc3c2)CN2CCC[C@H]2CN2CCNC[C@@H]2Cc2ccc3ccccc3c2)CCN1CCc1ccc(Cl)c(Cl)c1 is reported as 105% (Oprd1; ligand displacement, radioligand; 0.5 µM, 2 h, pH 7.5, cell membranes).
COc1ncccc1-c1cnn2ccc(N3CCN(C(=O)OC(C)C)CC3)nc12 gave a remaining binding of 60% (Serine/threonine-protein kinase TNNI3K (TNNI3K, Homo sapiens, UniProt Q59H18); binding, competition with immobilised ligand; 1 µM).
